Reference: PMC12750163 (Acta Pharmaceutica Sinica. B, 2025)

How the values were obtained:
[1] = system: A549 cells; assay: PD-L1 and EVs in A549 cells treated with GW4869; type: cell-based, human; details: 10 μmol/L
Method in brief: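 A549 or LSD1-knockout A549 cells (lentiviral editing, antibiotic selection, PCR/sequencing check, single-cell cloning) are treated ± 10 μmol/L GW4869. Conditioned medium is spun 3000 × g, 10 min, 4 °C. EVs are precipitated with an equal volume of isolation reagent at 4 °C, pelleted 10,000 × g, 60 min, 4 °C, and PBS-washed. Characterisation by TEM/NTA. PD-L1, ALIX, TSG101 and CD9 are detected by western blot from equal cell numbers.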

[2] = system: LLC tumor-bearing mice; assay: In vivo biodistribution; design: species or system mouse; details: i.v., over time
Method in brief: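 Cy5.5-loaded liposomes stand in for drug and anti-PD1. Free Cy5.5 or Cy5.5-nanoparticles (3 mg/kg Cy5.5 equivalent) are injected via the tail vein into LLC tumour-bearing nude mice. Mice are imaged under anaesthesia at 2, 4, 6, 8, 12 and 24 h (λex/λem 680/704 nm). Mean tumour ROI fluorescence is quantified. Organs and tumours are imaged ex vivo at 24 h.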

Row | Molecule | levels of EVs and EVs-PD-L1 ([1]; A549 cells) | membrane PD-L1 and total PD-L1 ([1]; A549 cells) | membrane PD-L1 ([1]; LSD1-knockout A549 cells) | accumulation at the tumor site compared with Cy5.5-FPNs [2]
1 | O=C(/C=C/c1ccc(/C=C/C(=O)Nc2ccc(C3=NCCN3)cc2)cc1)Nc1ccc(C2=NCCN2)cc1 [GW4869] | reduced | significant accumulation | induced the accumulation | 
2 | Cy5.5 |  |  |  | much lower
